From ChEMBL document CHEMBL3259528, “Exploring 5-nitrofuran derivatives against nosocomial pathogens: synthesis, antimicrobial activity and chemometric analysis” (2014)
≈ marks a conversion by molar mass, not a printed value. Calls of active or inactive are those of the source. The calls are words filed in the database; no cut-off is given here.

Assays:
Serratia marcescens = assay: Antimicrobial activity against Serratia marcescens ATCC 14576 at 128 uM after 24 to 48 hrs by two-fold broth microdilution method; assay type: functional, organism-based
Procedure, shortened: (§1)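 Antibacterial microdilution in CAMH, inoculum 0.5 McFarland diluted in saline/CAMH, 35 °C for 18 h, with further reads at 24 and 48 h. Activity is scored at the maximum tested concentration, 128 µM. Triplicate.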

Enterobacter cloacae = assay: Antimicrobial activity against Enterobacter cloacae ATCC 23355 at 128 uM after 24 to 48 hrs by two-fold broth microdilution method; assay type: functional, organism-based; procedure, shortened: as §1
Candida albicans [1] = assay: Antimicrobial activity against Candida albicans ATCC 537Y after 48 hrs by two-fold broth microdilution method; assay type: functional
Procedure, shortened: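 Two-fold serial dilutions in RPMI 1640 per CLSI M27-A2. Stocks in DMSO/RPMI 1:20 v/v. Test range 1.0–64 µM. Inoculum set to 0.5 McFarland, then diluted in saline and RPMI 1640. Plates held at 35 °C for 48 h. MIC is the lowest concentration giving prominent growth reduction. Run in triplicate.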

Enterococcus faecalis = assay: Antimicrobial activity against Enterococcus faecalis ATCC 29212 after 24 to 48 hrs by two-fold broth microdilution method; assay type: functional
Staphylococcus aureus [2] = assay: Antimicrobial activity against Staphylococcus aureus ATCC 29213 after 24 to 48 hrs by two-fold broth microdilution method; assay type: functional
Staphylococcus aureus [3] = assay: Antimicrobial activity against Staphylococcus aureus ATCC 29213 after 18 hrs by modified broth microdilution method; assay type: functional
Procedure, shortened: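 PGI90, the concentration giving 90% growth inhibition, fitted with an exponential growth curve from at least seven concentrations of the MIC assay. Inhibition % = [(Ac − Ap)/Ac] × 100 from A620 of drug-free control versus drug-treated culture. Checked by a modified broth microdilution (Phase 2).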

Klebsiella pneumoniae = assay: Antimicrobial activity against Klebsiella pneumoniae ATCC 700603 at 128 uM after 24 to 48 hrs by two-fold broth microdilution method; assay type: functional, organism-based; procedure, shortened: as §1
Escherichia coli [4] = assay: Antimicrobial activity against Escherichia coli ATCC 25922 after 24 to 48 hrs by two-fold broth microdilution method; assay type: functional
Escherichia coli [5] = assay: Antimicrobial activity against Escherichia coli ATCC 25922 at 128 uM after 24 to 48 hrs by two-fold broth microdilution method; assay type: functional, organism-based; procedure, shortened: as §1
Candida albicans [6] = assay: Antimicrobial activity against Candida albicans ATCC 537Y at 64 uM after 48 hrs by two-fold broth microdilution method; assay type: functional, organism-based
Procedure, shortened: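 Single top concentration of the antifungal microdilution: RPMI 1640, inoculum 0.5 McFarland diluted in saline/RPMI, 35 °C for 48 h. Activity is judged at the highest tested level, 64 µM. Run in triplicate.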

## O=C(N/N=C/c1ccc([N+](=O)[O-])o1)c1ccc(C(F)(F)F)cc1
Serratia marcescens
  Activity: inactive
Enterobacter cloacae
  Activity: inactive
Candida albicans [1]
  MIC: 32 µM (≈ 10.5 µg/mL)
  MIC90: 47.8 µM (≈ 15.6 µg/mL)
Enterococcus faecalis
  MIC: 32 µM (≈ 10.5 µg/mL)
  MIC90: 60.9 µM (≈ 19.9 µg/mL)
Staphylococcus aureus [2]
  MIC: 4 µM (≈ 1.31 µg/mL)
  MIC90: 4.34 µM (≈ 1.42 µg/mL)
Staphylococcus aureus [3]
  log(1/MIC>90): 5.36
Klebsiella pneumoniae
  Activity: inactive
Escherichia coli [4]
  MIC: 64 µM (≈ 20.9 µg/mL)
  MIC90: 92.2 µM (≈ 30.2 µg/mL)

## CCCCc1ccc(C2=NN(C(C)=O)C(c3ccc([N+](=O)[O-])o3)O2)cc1 (centres undefined)
Escherichia coli [5]
  Activity: inactive
Serratia marcescens
  Activity: inactive
Enterobacter cloacae
  Activity: inactive
Candida albicans [6]
  Activity: inactive
Staphylococcus aureus [2]
  MIC: 16 µM (≈ 5.72 µg/mL)
  MIC90: 18.5 µM (≈ 6.6 µg/mL)
Staphylococcus aureus [3]
  log(1/MIC>90): 4.73
Klebsiella pneumoniae
  Activity: inactive

## COc1ccc(C(=O)N/N=C/c2ccc([N+](=O)[O-])o2)cc1
Serratia marcescens
  Activity: inactive
Enterobacter cloacae
  Activity: inactive
Candida albicans [1]
  MIC: 32 µM (≈ 9.26 µg/mL)
  MIC90: 54.6 µM (≈ 15.8 µg/mL)
Enterococcus faecalis
  MIC: 8 µM (≈ 2.31 µg/mL)
  MIC90: 14.6 µM (≈ 4.23 µg/mL)
Staphylococcus aureus [2]
  MIC: 4 µM (≈ 1.16 µg/mL)
  MIC90: 4.11 µM (≈ 1.19 µg/mL)
Staphylococcus aureus [3]
  log(1/MIC>90): 5.39
Klebsiella pneumoniae
  Activity: inactive
Escherichia coli [4]
  MIC: 32 µM (≈ 9.26 µg/mL)
  MIC90: 84 µM (≈ 24.3 µg/mL)

## CC(=O)N1N=C(c2ccc(I)cc2)OC1c1ccc([N+](=O)[O-])o1 (centres undefined)
Escherichia coli [5]
  Activity: inactive
Serratia marcescens
  Activity: inactive
Enterobacter cloacae
  Activity: inactive
Candida albicans [6]
  Activity: inactive
Staphylococcus aureus [2]
  MIC: 4 µM (≈ 1.71 µg/mL)
  MIC90: 6.29 µM (≈ 2.69 µg/mL)
Staphylococcus aureus [3]
  log(1/MIC>90): 5.13
Klebsiella pneumoniae
  Activity: inactive

## CC(=O)N1N=C(c2ccc(F)cc2)OC1c1ccc([N+](=O)[O-])o1 (centres undefined)
Serratia marcescens
  Activity: inactive
Enterobacter cloacae
  Activity: inactive
Candida albicans [1]
  MIC: 32 µM (≈ 10.2 µg/mL)
  MIC90: 43.1 µM (≈ 13.8 µg/mL)
Enterococcus faecalis
  MIC: 64 µM (≈ 20.4 µg/mL)
  MIC90: 97.3 µM (≈ 31.1 µg/mL)
Staphylococcus aureus [2]
  MIC: 8 µM (≈ 2.55 µg/mL)
  MIC90: 8.43 µM (≈ 2.69 µg/mL)
Staphylococcus aureus [3]
  log(1/MIC>90): 5.07
Klebsiella pneumoniae
  Activity: inactive
Escherichia coli [4]
  MIC: 64 µM (≈ 20.4 µg/mL)
  MIC90: 91 µM (≈ 29.1 µg/mL)

## CCCc1ccc(C2=NN(C(C)=O)C(c3ccc([N+](=O)[O-])o3)O2)cc1 (centres undefined)
Escherichia coli [5]
  Activity: inactive
Serratia marcescens
  Activity: inactive
Enterobacter cloacae
  Activity: inactive
Candida albicans [1]
  MIC: 32 µM (≈ 11 µg/mL)
  MIC90: 46 µM (≈ 15.8 µg/mL)
Staphylococcus aureus [2]
  MIC: 8 µM (≈ 2.75 µg/mL)
  MIC90: 15.4 µM (≈ 5.28 µg/mL)
Staphylococcus aureus [3]
  log(1/MIC>90): 4.81
Klebsiella pneumoniae
  Activity: inactive

## CCc1ccc(C(=O)N/N=C/c2ccc([N+](=O)[O-])o2)cc1
Serratia marcescens
  Activity: inactive
Enterobacter cloacae
  Activity: inactive
Candida albicans [1]
  MIC: 32 µM (≈ 9.19 µg/mL)
  MIC90: 54 µM (≈ 15.5 µg/mL)
Enterococcus faecalis
  MIC: 64 µM (≈ 18.4 µg/mL)
  MIC90: 69.1 µM (≈ 19.9 µg/mL)
Staphylococcus aureus [2]
  MIC: 4 µM (≈ 1.15 µg/mL)
  MIC90: 3.68 µM (≈ 1.06 µg/mL)
Staphylococcus aureus [3]
  log(1/MIC>90): 5.43
Klebsiella pneumoniae
  Activity: inactive
Escherichia coli [4]
  MIC: 64 µM (≈ 18.4 µg/mL)
  MIC90: 110 µM (≈ 31.7 µg/mL)

## O=C(N/N=C/c1ccc([N+](=O)[O-])o1)c1ccc(Cl)cc1Cl
Serratia marcescens
  Activity: inactive
Enterobacter cloacae
  Activity: inactive
Candida albicans [1]
  MIC: 32 µM (≈ 10.5 µg/mL)
  MIC90: 48 µM (≈ 15.8 µg/mL)
Enterococcus faecalis
  MIC: 32 µM (≈ 10.5 µg/mL)
  MIC90: 58.7 µM (≈ 19.3 µg/mL)
Staphylococcus aureus [2]
  MIC: 4 µM (≈ 1.31 µg/mL)
  MIC90: 4.83 µM (≈ 1.58 µg/mL)
Staphylococcus aureus [3]
  log(1/MIC>90): 5.13
Klebsiella pneumoniae
  Activity: inactive
Escherichia coli [4]
  MIC: 64 µM (≈ 21 µg/mL)
  MIC90: 87.7 µM (≈ 28.8 µg/mL)

## CC(=O)N1N=C(c2ccc(C)cc2)OC1c1ccc([N+](=O)[O-])o1 (centres undefined)
Escherichia coli [5]
  Activity: inactive
Serratia marcescens
  Activity: inactive
Enterobacter cloacae
  Activity: inactive
Candida albicans [1]
  MIC: 32 µM (≈ 10.1 µg/mL)
  MIC90: 49.9 µM (≈ 15.7 µg/mL)
Staphylococcus aureus [2]
  MIC: 8 µM (≈ 2.52 µg/mL)
  MIC90: 12.2 µM (≈ 3.85 µg/mL)
Staphylococcus aureus [3]
  log(1/MIC>90): 4.91
Klebsiella pneumoniae
  Activity: inactive

## CCC(C)n1ncn(-c2ccc(N3CCN(c4ccc(OCC5COC(Cn6cncn6)(c6ccc(Cl)cc6Cl)O5)cc4)CC3)cc2)c1=O (centres undefined) [ITRACONAZOLE]
Candida albicans [1]
  MIC: < 20 µM

## CCc1ccc(C2=NN(C(C)=O)C(c3ccc([N+](=O)[O-])o3)O2)cc1 (centres undefined)
Escherichia coli [5]
  Activity: inactive
Serratia marcescens
  Activity: inactive
Enterobacter cloacae
  Activity: inactive
Candida albicans [1]
  MIC: 32 µM (≈ 10.5 µg/mL)
  MIC90: 48.2 µM (≈ 15.9 µg/mL)
Staphylococcus aureus [2]
  MIC: 8 µM (≈ 2.63 µg/mL)
  MIC90: 10.2 µM (≈ 3.34 µg/mL)
Staphylococcus aureus [3]
  log(1/MIC>90): 4.99
Klebsiella pneumoniae
  Activity: inactive

## O=C(N/N=C/c1ccc([N+](=O)[O-])o1)c1ccc(Cl)c(Cl)c1
Serratia marcescens
  Activity: inactive
Enterobacter cloacae
  Activity: inactive
Candida albicans [1]
  MIC: 16 µM (≈ 5.25 µg/mL)
  MIC90: 32.2 µM (≈ 10.6 µg/mL)
Enterococcus faecalis
  MIC: 32 µM (≈ 10.5 µg/mL)
  MIC90: 59.7 µM (≈ 19.6 µg/mL)
Staphylococcus aureus [2]
  MIC: 4 µM (≈ 1.31 µg/mL)
  MIC90: 7.49 µM (≈ 2.46 µg/mL)
Staphylococcus aureus [3]
  log(1/MIC>90): 5.5
Klebsiella pneumoniae
  Activity: inactive
Escherichia coli [4]
  MIC: 64 µM (≈ 21 µg/mL)
  MIC90: 85 µM (≈ 27.9 µg/mL)

## O=C(N/N=C/c1ccc([N+](=O)[O-])o1)c1ccccc1
Serratia marcescens
  Activity: inactive
Enterobacter cloacae
  Activity: inactive
Candida albicans [1]
  MIC: 32 µM (≈ 8.3 µg/mL)
  MIC90: 60.3 µM (≈ 15.6 µg/mL)
Enterococcus faecalis
  MIC: 32 µM (≈ 8.3 µg/mL)
  MIC90: 58.8 µM (≈ 15.2 µg/mL)
Staphylococcus aureus [2]
  MIC: 4 µM (≈ 1.04 µg/mL)
  MIC90: 5.27 µM (≈ 1.37 µg/mL)
Staphylococcus aureus [3]
  log(1/MIC>90): 5.28
Klebsiella pneumoniae
  Activity: inactive
Escherichia coli [4]
  MIC: 16 µM (≈ 4.15 µg/mL)
  MIC90: 30.4 µM (≈ 7.89 µg/mL)

## CC(=O)N1N=C(c2ccccc2)OC1c1ccc([N+](=O)[O-])o1 (centres undefined)
Escherichia coli [5]
  Activity: inactive
Serratia marcescens
  Activity: inactive
Enterobacter cloacae
  Activity: inactive
Candida albicans [1]
  MIC: 8 µM (≈ 2.41 µg/mL)
  MIC90: 15.8 µM (≈ 4.77 µg/mL)
Enterococcus faecalis
  MIC: 32 µM (≈ 9.64 µg/mL)
  MIC90: 52.9 µM (≈ 15.9 µg/mL)
Staphylococcus aureus [2]
  MIC: 4 µM (≈ 1.21 µg/mL)
  MIC90: 8.93 µM (≈ 2.69 µg/mL)
Staphylococcus aureus [3]
  log(1/MIC>90): 5.05
Klebsiella pneumoniae
  Activity: inactive

## Cc1cc(NS(=O)(=O)c2ccc(N)cc2)no1 [SULFAMETHOXAZOLE]
Serratia marcescens
  Activity: inactive
Escherichia coli [4]
  MIC: 16 µM (≈ 4.05 µg/mL)

## O=C(N/N=C/c1ccc([N+](=O)[O-])o1)c1ccc(Cl)cc1
Serratia marcescens
  Activity: inactive
Enterobacter cloacae
  Activity: inactive
Candida albicans [1]
  MIC: 32 µM (≈ 9.4 µg/mL)
  MIC90: 53 µM (≈ 15.6 µg/mL)
Enterococcus faecalis
  MIC: 32 µM (≈ 9.4 µg/mL)
  MIC90: 40.7 µM (≈ 12 µg/mL)
Staphylococcus aureus [2]
  MIC: 4 µM (≈ 1.17 µg/mL)
  MIC90: 5.52 µM (≈ 1.62 µg/mL)
Staphylococcus aureus [3]
  log(1/MIC>90): 5.26
Klebsiella pneumoniae
  Activity: inactive
Escherichia coli [4]
  MIC: 64 µM (≈ 18.8 µg/mL)
  MIC90: 102 µM (≈ 30 µg/mL)

## CCCCOc1ccc(C2=NN(C(C)=O)C(c3ccc([N+](=O)[O-])o3)O2)cc1 (centres undefined)
Serratia marcescens
  Activity: inactive
Enterobacter cloacae
  Activity: inactive
Candida albicans [1]
  MIC: 32 µM (≈ 11.9 µg/mL)
  MIC90: 41 µM (≈ 15.3 µg/mL)
Staphylococcus aureus [2]
  MIC: 16 µM (≈ 5.97 µg/mL)
  MIC90: 16.9 µM (≈ 6.3 µg/mL)
Staphylococcus aureus [3]
  log(1/MIC>90): 4.77
Klebsiella pneumoniae
  Activity: inactive
Escherichia coli [4]
  MIC: 64 µM (≈ 23.9 µg/mL)
  MIC90: 77.9 µM (≈ 29.1 µg/mL)

## Cc1ccc(C(=O)N/N=C/c2ccc([N+](=O)[O-])o2)cc1
Escherichia coli [5]
  Activity: inactive
Serratia marcescens
  Activity: inactive
Enterobacter cloacae
  Activity: inactive
Candida albicans [1]
  MIC: 32 µM (≈ 8.74 µg/mL)
  MIC90: 58.3 µM (≈ 15.9 µg/mL)
Enterococcus faecalis
  MIC: 8 µM (≈ 2.19 µg/mL)
  MIC90: 14.2 µM (≈ 3.87 µg/mL)
Staphylococcus aureus [2]
  MIC: 8 µM (≈ 2.19 µg/mL)
  MIC90: 9.42 µM (≈ 2.57 µg/mL)
Staphylococcus aureus [3]
  log(1/MIC>90): 4.97
Klebsiella pneumoniae
  Activity: inactive
